Assay results published in ChEMBL document CHEMBL1765065, “Pro-soft Val-boroPro: a strategy for enhancing in vivo performance of boronic acid inhibitors of serine proteases” (J Med Chem, 2011).
pIC50: −log10 of the molar value. Calls of active or inactive are those of the source. No cut-off for these calls is given here. Starred links: 1 amine or outer side, 2 acyl side, 3 side chain; linkers in the order of their positions; H or OH if unused. Residues, ends and D or L forms follow the SMILES beside them. *: point of attachment. Suc = O=C(CCC(=O)[*:2])[*:1]; boroPro = OB(O)[C@@H]1CCCN1*

What was measured:
Dipeptidyl peptidase 4 [1] = target: T1, Dipeptidyl peptidase 4 (Homo sapiens, UniProt P27487); assay: Inhibition of DDP4
Summary of the method: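 Purified DPPIV (~1 nM) in 0.1 M HEPES, 0.14 M NaCl, pH 7.4 or 8.0, at 25 or 37 °C. Inhibitor (10^-5 to 10^-11 M) preincubated 10 min with enzyme before 0.3 mM H-Ala-Pro-pNA; A410 read. Stocks made in HCl pH 2.0 or buffer pH 7.4/8.0 and diluted just before use.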
Target sequence in this assay (P27487 whole entry, looked up): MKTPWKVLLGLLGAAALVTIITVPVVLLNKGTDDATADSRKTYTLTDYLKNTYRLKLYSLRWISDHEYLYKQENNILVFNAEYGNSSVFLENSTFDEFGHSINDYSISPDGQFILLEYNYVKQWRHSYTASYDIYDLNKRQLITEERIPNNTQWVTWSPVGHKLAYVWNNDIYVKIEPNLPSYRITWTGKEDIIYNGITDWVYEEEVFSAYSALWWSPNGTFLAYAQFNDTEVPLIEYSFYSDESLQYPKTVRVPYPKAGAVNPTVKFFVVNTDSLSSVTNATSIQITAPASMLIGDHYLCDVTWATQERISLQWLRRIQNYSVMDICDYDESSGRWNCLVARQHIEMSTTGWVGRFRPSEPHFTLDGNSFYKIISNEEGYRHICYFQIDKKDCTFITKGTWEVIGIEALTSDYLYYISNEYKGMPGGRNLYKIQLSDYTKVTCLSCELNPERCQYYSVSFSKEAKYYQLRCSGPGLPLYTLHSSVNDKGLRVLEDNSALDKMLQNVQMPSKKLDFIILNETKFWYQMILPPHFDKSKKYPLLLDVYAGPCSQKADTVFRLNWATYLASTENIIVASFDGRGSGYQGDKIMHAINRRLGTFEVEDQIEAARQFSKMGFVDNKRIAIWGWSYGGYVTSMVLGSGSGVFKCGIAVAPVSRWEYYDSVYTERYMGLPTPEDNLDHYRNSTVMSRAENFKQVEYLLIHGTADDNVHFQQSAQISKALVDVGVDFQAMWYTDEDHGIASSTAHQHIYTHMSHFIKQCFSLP

[2] = Inhibition of alpha-chymotrypsin
Dipeptidyl peptidase 4 [3] = target: T1, Dipeptidyl peptidase 4; assay: Inhibition of DDP4 at pH 7.4 preincubated with alpha-chymotrypsin up to 8 hrs
Summary of the method: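 Prodrug preincubated with 0.1 mM α-chymotrypsin for 0, 0.5, 1, 2, 4, 6 or 24 h before purified DPPIV was added. The DPPIV assay then followed: 0.3 mM H-Ala-Pro-pNA, A410, HEPES/NaCl buffer.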
Target sequence in this assay (P27487 whole entry): as the sequence (P27487 whole entry, looked up) above

Mus musculus [4] = assay: Antidiabetic activity in C57BL/KS01HSDLeprdb mouse assessed as decrease in serum glucose AUC level at 0.5 mg/kg, po by oral glucose tolerance test; assay type: functional, organism-based; parameters: dose 0.5 mg/kg
Mus musculus [5] = assay: DDP4-mediated pro-drug activation in ip dosed wild type C57BL/6 mouse assessed as pro-drug level in serum by LC/MS analysis; assay type: organism-based; conditions: in vivo
Summary of the method: (§1)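 Wild-type C57BL/6 (CD26+/+) or DPPIV knockout (CD26-/-) mice, 3 per group, acclimated ≥1 week. Given 50 μg ip in PBS. Blood taken by cardiac puncture after 5 min and treated with 10% TCA. Supernatant intact prodrug quantified by reverse-phase HPLC-MS base peak chromatograms.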

Mus musculus [6] = assay: Antidiabetic activity in po dosed C57BL/KS01HSDLeprdb mouse assessed as decrease in serum glucose AUC level by oral glucose tolerance test; assay type: functional, organism-based
Summary of the method: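 Diabetic male C57BL/KS01HSDLeprdb mice (nondiabetic C57BL/6NHHsd as comparison) acclimated 3 weeks and fasted 4 h. Given 0.0025, 0.01, 0.025 or 0.05 mg/kg free-inhibitor equivalent by oral gavage; vehicle H2O. Oral glucose 1 g/kg given 3 h post-dose. Glucometer blood glucose at predose, 15, 30, 60, 120 and 240 min (5 mice/group); AUC.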

Dipeptidyl peptidase 4 [7] = target: T1, Dipeptidyl peptidase 4; assay: Inhibition of DDP4 at pH 2 preincubated for 10 mins
Target sequence in this assay (P27487 whole entry): as the sequence (P27487 whole entry, looked up) above

Dipeptidyl peptidase 4 [8] = target: T1, Dipeptidyl peptidase 4; assay: Inhibition of DDP4 at pH 7.4 preincubated for 10 mins
Target sequence in this assay (P27487 whole entry): as the sequence (P27487 whole entry, looked up) above

Rattus norvegicus = assay: (§2) Toxicity in po dosed Fisher rat assessed as mortality measured up to 24 hrs; assay type: organism-based; conditions: in vivo, 24 h
[9] = Effect on pro-drug activation assessed as Chg-Pro formation by mass spectrometry; assay type: physicochemical
Summary of the method: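 Prodrug (10 mM stock) incubated with purified DPPIV (2 μM stock) or no enzyme in 0.1 M HEPES, 0.14 M NaCl, pH 8.0, for 10 min at 25 °C. Desalted on C18 and lyophilized. Chg-Pro detected by reverse-phase HPLC-MS scanning its m/z; Chg-Pro was the reference.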

Mus musculus [10] = assay: DDP4-mediated pro-drug activation in ip dosed CD26 -/- mouse assessed as pro-drug level in serum by LC/MS analysis; assay type: organism-based; conditions: in vivo; summary of the method: as §1
[11] = as §2; assay type: organism-based; conditions: Fisher, in vivo
[12] = Chemical stability of the compound assessed as half life at physiological pH; assay type: physicochemical

C[C@H](NC(=O)CCC(=O)O)C(=O)N[C@@H](C)C(=O)N1CCC[C@H]1C(=O)N[C@@H](Cc1ccccc1)C(=O)N[C@@H](C)C(=O)N1CCC[C@H]1B(O)O (Suc-AAPFA-boroPro)
inhibition (Dipeptidyl peptidase 4 [1]): inactive | inhibition [2]: inactive | pIC50 (Dipeptidyl peptidase 4 [3]): 9.15

CC(C)[C@H](NC(=O)[C@@H]1CCCN1C(=O)[C@@H](N)C1CCCCC1)C(=O)N1CCC[C@H]1B(O)O
Activity (Mus musculus [4]): Active | Activity (Mus musculus [5]): Not Active | Activity (Mus musculus [6]): Dose-dependent effect | pIC50 (Dipeptidyl peptidase 4 [7]): 7.70 | pIC50 (Dipeptidyl peptidase 4 [8]): 7.72 | Activity (Rattus norvegicus): Non-toxic | Activity [9]: Not Active | Activity (Mus musculus [10]): Active

CC(C)[C@H](N)C(=O)N1CCC[C@H]1B(O)O [TALABOSTAT]
Activity (Mus musculus [4]): inactive | Activity (Mus musculus [6]): Dose-dependent effect | LD50 at 24 h [11]: 0.5 mg/kg

C[C@H](NC(=O)[C@@H]1CCCN1C(=O)[C@@H](N)Cc1ccccc1)C(=O)N1CCC[C@H]1B(O)O
pIC50 (Dipeptidyl peptidase 4 [7]): 8.08 | pIC50 (Dipeptidyl peptidase 4 [8]): 8.15

CC(=O)N[C@H](C(=O)N1CCC[C@H]1B(O)O)C(C)C
half-life [12]: 30 min
